# From publication PMC3782865 (Journal of medicinal chemistry, 2013)
# Entries after “also recorded” stand apart in the source; their conditions may differ. Counter-ions that a name gives are not always drawn. Like-named read-outs stand apart in the source and are kept apart here.
# Experiments:
# [1] = tested on: trypsin-like (Tr-L) sites of purified 26S proteasomes from rabbit muscles; assay: Inhibition of purified 26S proteasomes, trypsin-like sites; format: biochemical; details: purified rabbit 26S proteasomes
# [2] = tested on: cathepsins in NCI-H929 cells; assay: Cathepsins activity assay; format: cell-based; details: 6 h treatment, Z-FR-amc
# Method in brief: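 Treated and mock-treated cells were washed in PBS and permeabilised on ice with 0.05% digitonin in Tris-HCl pH 7.5 buffer. Cytosol was removed by centrifugation (15 min, 20 000g, 4 °C), and pellets were lysed in Bis-Tris pH 5.5/0.5% CHAPS. Protein-normalised acidic extracts were added to 40 µM substrate in phosphate buffer pH 6.0 with EDTA and DTT. Amc fluorescence was read continuously for 30 min, with rates taken from progress-curve slopes.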
# [3] = biological target: proteasome active sites (β2, β5) in extracts of HEK-293T cells (Homo sapiens, UniProt P28074+Q99436); assay: Competition assays in HEK-293T cell lysate with activity-based probes; format: biochemical; details: HEK-293 extracts
# [4] = tested on: RPMI-8226 cells; assay: Viability of RPMI-8226 cells, Alamar Blue assay; format: cell-based; details: for Toxicity to cells as a single agent: 4a 1 µM, 3 27 µM
# Method in brief: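 RPMI-8226 myeloma cells grown in RPMI-1640 with 10% FBS, penicillin, streptomycin and plasmocin in a humidified 5% CO2 incubator. Cells were exposed to bortezomib or carfilzomib for 1 h, then to test compound (1 µM or 27 µM) or mock for 47 h. Viable cells were measured by Alamar Blue dye conversion. Mean ± SEM of three (bortezomib) or two to seven (carfilzomib) biological replicates.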
# [5] = tested on: proteasome trypsin-like (Tr-L) sites in NCI-H929 and RPMI-8226 multiple myeloma cells; format: cell-based; details: for IC50: ProteasomeGlo
# [6] = biological target: T1, proteasome caspase-like (Casp-L) sites in NCI-H929 and RPMI-8226 multiple myeloma cells (Homo sapiens, UniProt P28072); format: cell-based
# T1 sequence (P28072 1-239): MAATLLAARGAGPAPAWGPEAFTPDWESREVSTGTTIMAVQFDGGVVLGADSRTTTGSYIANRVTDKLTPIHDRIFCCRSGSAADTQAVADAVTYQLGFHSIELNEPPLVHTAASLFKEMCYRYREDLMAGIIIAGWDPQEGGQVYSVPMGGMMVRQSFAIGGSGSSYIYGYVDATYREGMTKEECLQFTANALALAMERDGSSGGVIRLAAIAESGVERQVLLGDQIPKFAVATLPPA
# [7] = tested on: RPMI-8226 cells; details: cited from earlier work
# [8] = biological target: T2, proteasome trypsin-like sites (Mus musculus, UniProt P70195); assay: Inhibition of trypsin-like sites in mice; format: in vivo; details: manuscript in preparation
# T2 sequence (P70195 44-277): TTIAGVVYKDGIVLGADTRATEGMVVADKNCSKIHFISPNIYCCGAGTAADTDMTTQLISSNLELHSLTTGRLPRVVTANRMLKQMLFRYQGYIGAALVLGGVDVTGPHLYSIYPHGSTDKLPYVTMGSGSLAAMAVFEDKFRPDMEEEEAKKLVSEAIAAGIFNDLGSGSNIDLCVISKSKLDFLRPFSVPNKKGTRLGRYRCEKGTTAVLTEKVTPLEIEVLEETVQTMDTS
# [9] = read-out: IC50 Tr-L, NCI-H929, NCI-H929 cells, 6 h treatment
compound,measurement,setting,value
CC(=O)N[C@@H](CC(C)C)C(=O)N[C@@H](CC(C)C)C(=O)N[C@@H](CCCNC(=N)N)C(=O)[C@@]1(C)CO1 [1a],IC50 (Chym-L)/IC50 (Tr-L),[1],>30
Cc1c(O)cccc1C(=O)N[C@H](C(=O)N[C@@H](CO)C(=O)N[C@H](/C=C/S(C)(=O)=O)Cc1ccc(N)cc1)C(C)C [compound 9],IC50 (Chym-L)/IC50 (Tr-L),[1],≪0.0067
CC(C)C[C@H](NC(=O)[C@H](Cc1ccc(CN)cc1)NC(=O)[C@H](Cc1ccccc1)N=[N+]=[N-])C(=O)N[C@H](/C=C/S(C)(=O)=O)Cc1ccc(CN)cc1 [compound 12],Inhibition of cathepsins in cells,[2],slightly more potent inhibitor of cathepsins
same,Inhibition/labeling of proteasome active sites in extracts,[3],most potent inhibitor in extracts
"O=C(CCCCCCC(=O)Nc1ccccc1)NO [varinostat, reference compound]",Viability,"[4]; 1 µM, 48 h treatment, single agent",38.6 ± 0.5%
CC1=CC(C)=[N+]2C1=C(CCCCc1cn([C@@H](Cc3ccccc3)C(=O)N[C@@H](Cc3ccc(CN)cc3)C(=O)N[C@@H](CC(C)C)C(=O)N[C@H](/C=C/S(C)(=O)=O)Cc3ccc(CN)cc3)nn1)c1c(C)cc(C)n1[B-]2(F)F [compound 20],Inhibition/labeling of proteasome active sites in extracts,[3],reduced the specificity
Cc1c(O)cccc1C(=O)N[C@H](C(=O)N[C@@H](CO)C(=O)N[C@@H](CCCNC(=N)N)C(=O)[C@@]1(C)CO1)C(C)C [compound 3],Treatment time to steady-state inhibition of trypsin-like activity,[5]; RPMI-8226 cells,> 6 h
same,IC50,[5]; [9],900 nM
same,IC50,[6],> 30000 nM
same,Toxicity to cells as a single agent,[4],no effect on cells when used as a single agent
same,Toxicity to myeloma cells as a single agent,[7],not toxic
"CC(C)C[C@H](NC(=O)[C@H](Cc1ccccc1)N=[N+]=[N-])C(=O)N[C@@H](CC(C)C)C(=O)N[C@H](/C=C/S(C)(=O)=O)Cc1ccc(CN)cc1 [compound 4a, N3Phe-Leu-Leu-Phe(4-CH2NH2)VS TFA Salt]",Treatment time to steady-state inhibition of trypsin-like activity,[5]; RPMI-8226 cells,1 h
same,Inhibition of cathepsins in cells,[2],Partial inhibition of cathepsins
same,Toxicity to cells as a single agent,[4],not toxic; also recorded: no effect on cells when used as a single agent
same,Sensitization to bortezomib,"[4]; bortezomib 1 h, then 47 h 4a (1 µM)",sensitized them to bortezomib
same,Inhibition of trypsin-like sites in mice,[8],capable of inhibiting trypsin-like sites in mice
"CC1=CC(C)=[N+]2C1=C(CCCCc1cn([C@@H](Cc3ccccc3)C(=O)N[C@@H](CC(C)C)C(=O)N[C@@H](CC(C)C)C(=O)N[C@H](/C=C/S(C)(=O)=O)Cc3ccc(CN)cc3)nn1)c1c(C)cc(C)n1[B-]2(F)F [compound 19, Bodipy-triazole-Phe-Leu-Leu-Phe(4-CH2NH2)VS TFA Salt]",Inhibition/labeling of proteasome active sites in extracts,[3],reacted with β2 and β5 subunits
Cc1c(O)cccc1C(=O)N[C@H](C(=O)N[C@@H](CO)C(=O)N[C@H](/C=C/S(C)(=O)=O)Cc1ccc(CN)cc1)C(C)C [compound 8],Difference in inhibition of trypsin-like activity (IC50) between NCI-H929 and RPMI-8226 cells,[5]; 6 h treatment,greater than 10 fold
same,IC50,[5]; [9],200 nM
same,IC50,"[5]; read-out: IC50 Tr-L, RPMI-8226, RPMI-8226 cells, 6 h treatment",3200 nM
same,IC50,[6],> 30000 nM
same,Inhibition of cathepsins in cells,[2],did not cause any inhibition of cathepsins
CC(C)C[C@H](NC(=O)[C@H](Cc1ccc(N)cc1)NC(=O)[C@H](Cc1ccccc1)N=[N+]=[N-])C(=O)N[C@H](/C=C/S(C)(=O)=O)Cc1ccc(CN)cc1 [compound 11],Inhibition of cathepsins in cells,[2],behaved similarly to 4a
CC(=O)N[C@@H](CCCNC(=N)N)C(=O)N[C@@H](CC(C)C)C(=O)N[C@@H](CCCNC(=N)N)C(=O)[C@@]1(C)CO1 [compound 2],IC50 (Chym-L)/IC50 (Tr-L),[1],>375
CC(C)C[C@H](NC(=O)[C@H](Cc1ccncc1)NC(=O)[C@H](Cc1ccccc1)N=[N+]=[N-])C(=O)N[C@H](/C=C/S(C)(=O)=O)Cc1ccc(CN)cc1 [compound 10],Inhibition of cathepsins in cells,[2],partly reduced cathepsin activity
CC(C)C[C@@H](/C=C/S(C)(=O)=O)NC(=O)[C@H](CC(C)C)NC(=O)[C@H](Cc1ccc(N)cc1)NC(=O)[C@H](Cc1ccccc1)N=[N+]=[N-] [compound 16],IC50 (Chym-L)/IC50 (Tr-L),[1],<0.00017
